Laboratory results published in ChEMBL document CHEMBL1142269, “Imidazo[4,5-c]quinolines as inhibitors of the PI3K/PKB-pathway” (Bioorg Med Chem Lett, 2008).

What was measured:
[1] = molecular target: T1, 3-phosphoinositide-dependent protein kinase 1 (Homo sapiens, UniProt O15530); assay: Inhibition of PDK1
T1 sequence (O15530 whole entry): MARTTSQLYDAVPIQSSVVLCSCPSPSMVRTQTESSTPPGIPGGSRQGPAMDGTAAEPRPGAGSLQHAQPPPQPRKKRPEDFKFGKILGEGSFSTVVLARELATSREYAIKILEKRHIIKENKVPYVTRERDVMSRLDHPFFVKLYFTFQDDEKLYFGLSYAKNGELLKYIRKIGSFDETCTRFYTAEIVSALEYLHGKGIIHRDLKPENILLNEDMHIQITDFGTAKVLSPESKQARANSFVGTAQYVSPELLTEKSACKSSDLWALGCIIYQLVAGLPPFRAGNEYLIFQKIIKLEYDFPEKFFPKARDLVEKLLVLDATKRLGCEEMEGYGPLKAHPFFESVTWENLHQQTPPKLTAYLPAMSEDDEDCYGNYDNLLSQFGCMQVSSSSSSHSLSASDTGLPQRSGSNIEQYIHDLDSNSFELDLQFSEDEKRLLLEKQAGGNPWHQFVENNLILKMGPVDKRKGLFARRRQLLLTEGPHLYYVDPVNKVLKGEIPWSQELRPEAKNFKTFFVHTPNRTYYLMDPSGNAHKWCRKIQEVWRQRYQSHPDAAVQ
Summary of the method: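 Biochemical PDK1 enzymatic activity assay at 10 µM ATP; IC50 determined.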

[2] = Antiproliferative activity against human U87MG cells; format: functional, cell-based, U-87MG ATCC; conditions: U-87 MG
Summary of the method: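 Antiproliferation run in vitro on U87MG cells; potency expressed as EC50.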

[3] = Inhibition of PKA at 10 uM
[4] = molecular target: RAC-alpha serine/threonine-protein kinase (Homo sapiens) (UniProt P31749); assay: Inhibition of PKB at 10 uM
[5] = molecular target: Phosphatidylinositol 4,5-bisphosphate 3-kinase catalytic subunit alpha isoform (Homo sapiens, UniProt P42336); assay: Inhibition of PI3K p110alpha
[6] = molecular target: Phosphatidylinositol 4,5-bisphosphate 3-kinase catalytic subunit beta isoform (Homo sapiens, UniProt P42338); assay: Inhibition of PI3K p110beta
[7] = molecular target: T2, Phosphatidylinositol 4,5-bisphosphate 3-kinase catalytic subunit delta isoform (Homo sapiens, UniProt O00329); assay: Inhibition of PI3K p110delta
T2 sequence (O00329 whole entry): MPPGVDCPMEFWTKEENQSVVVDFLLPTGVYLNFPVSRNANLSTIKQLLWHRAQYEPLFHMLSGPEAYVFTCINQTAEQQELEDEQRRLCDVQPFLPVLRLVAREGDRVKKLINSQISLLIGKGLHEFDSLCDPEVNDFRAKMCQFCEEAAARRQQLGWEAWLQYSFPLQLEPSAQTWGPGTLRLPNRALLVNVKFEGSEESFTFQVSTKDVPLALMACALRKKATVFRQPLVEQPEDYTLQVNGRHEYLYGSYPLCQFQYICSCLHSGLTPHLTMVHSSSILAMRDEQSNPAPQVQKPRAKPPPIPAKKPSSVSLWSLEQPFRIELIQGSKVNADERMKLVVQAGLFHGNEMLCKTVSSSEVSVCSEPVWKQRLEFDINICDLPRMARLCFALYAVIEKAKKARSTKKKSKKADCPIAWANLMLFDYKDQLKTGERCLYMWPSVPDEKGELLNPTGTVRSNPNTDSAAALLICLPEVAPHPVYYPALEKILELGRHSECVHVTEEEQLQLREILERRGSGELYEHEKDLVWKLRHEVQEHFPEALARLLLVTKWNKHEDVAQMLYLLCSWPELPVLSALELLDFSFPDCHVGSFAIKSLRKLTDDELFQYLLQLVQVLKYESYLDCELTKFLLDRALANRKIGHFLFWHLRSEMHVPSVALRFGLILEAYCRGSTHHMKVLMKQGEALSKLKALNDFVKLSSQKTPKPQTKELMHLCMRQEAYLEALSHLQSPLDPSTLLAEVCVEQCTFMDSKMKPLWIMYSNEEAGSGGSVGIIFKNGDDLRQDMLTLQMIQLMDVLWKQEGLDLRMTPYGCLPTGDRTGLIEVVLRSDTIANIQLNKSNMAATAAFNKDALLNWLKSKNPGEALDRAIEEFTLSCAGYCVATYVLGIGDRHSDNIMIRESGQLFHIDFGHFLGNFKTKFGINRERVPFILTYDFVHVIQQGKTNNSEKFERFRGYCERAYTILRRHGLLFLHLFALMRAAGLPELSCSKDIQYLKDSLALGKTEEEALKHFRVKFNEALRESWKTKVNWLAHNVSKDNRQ

[8] = molecular target: Phosphatidylinositol 4,5-bisphosphate 3-kinase catalytic subunit gamma isoform (Homo sapiens, UniProt P48736); assay: Inhibition of PI3K p110gamma
[9] = Antitumor activity in mouse bearing human PC3M tumor assessed as reduction of tumor growth at 50 mg/kg, po bid after 27 days; format: functional, PC-3M; parameters: scale not given: the % may be the effect or the level left
Summary of the method: (§1)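 PC3M tumour-bearing mice, oral dosing twice per day at 50 or 60 mg/kg in NMP/PEG300 vehicle. T/C taken on day 27 as mean difference of treated group over mean difference of vehicle control, ×100. Significance by one-way ANOVA followed by post hoc Dunnett's test versus control.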

[10] = Antitumor activity in mouse bearing human PC3M tumor assessed as reduction of tumor growth at 60 mg/kg, po bid after 27 days; format: functional, PC-3M; parameters: scale not given: the % may be the effect or the level left; summary of the method: as §1
[11] = Antitumor activity in athymic mouse bearing human PC3M tumor assessed as reduction of tumor growth at 75 mg/kg, po bid after 15 days; format: functional, PC-3M; parameters: scale not given: the % may be the effect or the level left
Summary of the method: (§2)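 PC3M tumour-bearing mice, compound formulated in NMP/PEG300, given orally twice per day at 50 or 75 mg/kg. Tumour volume read on day 15. T/C = mean difference of treated group ÷ mean difference of vehicle-treated control group × 100.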

[12] = Antitumor activity in athymic mouse bearing human PC3M tumor assessed as reduction of tumor growth at 50 mg/kg, po bid after 15 days; format: functional, PC-3M; parameters: scale not given: the % may be the effect or the level left; summary of the method: as §2

Sequence of Phosphatidylinositol 4,5-bisphosphate 3-kinase catalytic subunit gamma isoform (P48736 whole entry, canonical isoform): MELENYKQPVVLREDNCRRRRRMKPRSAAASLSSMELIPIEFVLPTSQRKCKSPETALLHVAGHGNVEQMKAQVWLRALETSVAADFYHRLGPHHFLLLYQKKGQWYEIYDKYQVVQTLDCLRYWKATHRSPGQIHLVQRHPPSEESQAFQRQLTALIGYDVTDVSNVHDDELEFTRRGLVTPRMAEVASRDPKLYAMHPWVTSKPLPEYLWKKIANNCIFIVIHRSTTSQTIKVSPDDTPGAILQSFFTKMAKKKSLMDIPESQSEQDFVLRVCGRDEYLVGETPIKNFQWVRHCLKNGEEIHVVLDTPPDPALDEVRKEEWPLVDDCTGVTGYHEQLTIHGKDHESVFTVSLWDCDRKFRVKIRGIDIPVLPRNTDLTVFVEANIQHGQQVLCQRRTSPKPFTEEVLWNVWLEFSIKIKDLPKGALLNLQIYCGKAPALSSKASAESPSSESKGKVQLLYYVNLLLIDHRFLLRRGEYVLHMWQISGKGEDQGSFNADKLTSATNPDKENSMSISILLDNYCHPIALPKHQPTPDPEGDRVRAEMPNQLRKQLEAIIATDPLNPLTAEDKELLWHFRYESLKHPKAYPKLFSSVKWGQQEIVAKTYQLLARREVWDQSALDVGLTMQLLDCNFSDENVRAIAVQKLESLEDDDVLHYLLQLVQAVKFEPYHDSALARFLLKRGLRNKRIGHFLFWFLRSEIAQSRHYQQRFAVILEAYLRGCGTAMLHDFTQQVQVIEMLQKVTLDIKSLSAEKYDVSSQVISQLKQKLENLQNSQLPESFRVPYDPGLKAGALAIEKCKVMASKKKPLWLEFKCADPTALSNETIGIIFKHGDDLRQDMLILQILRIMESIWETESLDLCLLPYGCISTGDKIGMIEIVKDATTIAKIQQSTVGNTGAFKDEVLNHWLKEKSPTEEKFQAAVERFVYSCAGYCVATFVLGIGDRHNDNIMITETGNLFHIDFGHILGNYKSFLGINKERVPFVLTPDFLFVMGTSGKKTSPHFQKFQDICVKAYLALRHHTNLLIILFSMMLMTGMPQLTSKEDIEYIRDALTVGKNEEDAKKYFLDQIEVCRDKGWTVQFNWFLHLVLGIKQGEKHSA
Sequence of Phosphatidylinositol 4,5-bisphosphate 3-kinase catalytic subunit alpha isoform (P42336 whole entry, canonical isoform): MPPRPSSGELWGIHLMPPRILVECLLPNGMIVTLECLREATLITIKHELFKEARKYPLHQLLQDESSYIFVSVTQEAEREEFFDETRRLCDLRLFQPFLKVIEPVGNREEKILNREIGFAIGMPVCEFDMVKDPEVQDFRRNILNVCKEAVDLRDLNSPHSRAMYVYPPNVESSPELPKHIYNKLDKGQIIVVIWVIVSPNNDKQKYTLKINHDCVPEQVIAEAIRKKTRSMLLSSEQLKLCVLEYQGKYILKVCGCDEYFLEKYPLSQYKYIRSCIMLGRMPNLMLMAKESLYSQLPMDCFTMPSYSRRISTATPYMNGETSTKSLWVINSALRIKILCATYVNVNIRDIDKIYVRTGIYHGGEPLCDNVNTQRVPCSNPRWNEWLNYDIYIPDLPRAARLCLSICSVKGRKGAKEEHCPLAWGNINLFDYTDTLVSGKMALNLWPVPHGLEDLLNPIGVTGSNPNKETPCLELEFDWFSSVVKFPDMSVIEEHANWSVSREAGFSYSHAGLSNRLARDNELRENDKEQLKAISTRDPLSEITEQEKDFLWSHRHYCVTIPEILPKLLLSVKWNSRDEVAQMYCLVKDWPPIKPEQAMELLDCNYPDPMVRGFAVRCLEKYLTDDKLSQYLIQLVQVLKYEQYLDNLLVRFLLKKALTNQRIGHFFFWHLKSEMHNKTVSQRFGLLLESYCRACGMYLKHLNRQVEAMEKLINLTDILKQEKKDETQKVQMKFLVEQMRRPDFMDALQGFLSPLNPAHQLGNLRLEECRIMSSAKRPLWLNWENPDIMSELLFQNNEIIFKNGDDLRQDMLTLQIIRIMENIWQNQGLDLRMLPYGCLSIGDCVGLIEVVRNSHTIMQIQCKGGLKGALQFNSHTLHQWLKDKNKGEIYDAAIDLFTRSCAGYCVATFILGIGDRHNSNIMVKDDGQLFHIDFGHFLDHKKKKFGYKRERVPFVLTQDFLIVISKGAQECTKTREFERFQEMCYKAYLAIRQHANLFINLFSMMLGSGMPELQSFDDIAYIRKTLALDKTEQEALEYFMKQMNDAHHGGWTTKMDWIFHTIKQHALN
Sequence of Phosphatidylinositol 4,5-bisphosphate 3-kinase catalytic subunit beta isoform (P42338 whole entry, canonical isoform): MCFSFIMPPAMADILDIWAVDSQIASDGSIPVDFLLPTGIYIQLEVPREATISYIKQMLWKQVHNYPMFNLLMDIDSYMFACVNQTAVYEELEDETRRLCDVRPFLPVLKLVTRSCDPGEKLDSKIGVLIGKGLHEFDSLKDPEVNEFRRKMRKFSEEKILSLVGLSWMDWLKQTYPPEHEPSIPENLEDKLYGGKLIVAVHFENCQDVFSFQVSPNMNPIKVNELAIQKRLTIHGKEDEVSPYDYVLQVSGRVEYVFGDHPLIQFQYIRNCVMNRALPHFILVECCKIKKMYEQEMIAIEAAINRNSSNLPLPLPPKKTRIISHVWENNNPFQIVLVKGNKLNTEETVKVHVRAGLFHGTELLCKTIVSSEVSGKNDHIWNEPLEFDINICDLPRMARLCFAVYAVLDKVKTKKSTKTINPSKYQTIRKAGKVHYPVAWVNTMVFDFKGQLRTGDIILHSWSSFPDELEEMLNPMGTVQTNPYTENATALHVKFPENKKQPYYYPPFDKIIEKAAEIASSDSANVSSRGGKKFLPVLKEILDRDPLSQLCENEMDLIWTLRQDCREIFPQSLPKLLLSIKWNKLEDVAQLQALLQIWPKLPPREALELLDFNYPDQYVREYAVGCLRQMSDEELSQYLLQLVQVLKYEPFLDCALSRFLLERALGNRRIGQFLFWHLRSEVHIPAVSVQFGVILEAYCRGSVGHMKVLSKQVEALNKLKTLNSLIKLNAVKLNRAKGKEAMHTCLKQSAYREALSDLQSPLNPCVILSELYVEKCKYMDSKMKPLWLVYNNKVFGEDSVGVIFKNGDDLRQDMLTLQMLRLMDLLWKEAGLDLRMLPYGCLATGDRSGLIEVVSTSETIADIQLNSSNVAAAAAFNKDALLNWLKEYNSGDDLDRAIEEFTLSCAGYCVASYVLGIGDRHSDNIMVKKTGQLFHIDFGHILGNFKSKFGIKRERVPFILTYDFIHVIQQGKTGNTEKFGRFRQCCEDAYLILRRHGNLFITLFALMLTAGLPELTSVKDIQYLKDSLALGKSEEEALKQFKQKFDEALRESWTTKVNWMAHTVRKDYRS
Sequence of RAC-alpha serine/threonine-protein kinase (Homo sapiens) (P31749 whole entry, canonical isoform): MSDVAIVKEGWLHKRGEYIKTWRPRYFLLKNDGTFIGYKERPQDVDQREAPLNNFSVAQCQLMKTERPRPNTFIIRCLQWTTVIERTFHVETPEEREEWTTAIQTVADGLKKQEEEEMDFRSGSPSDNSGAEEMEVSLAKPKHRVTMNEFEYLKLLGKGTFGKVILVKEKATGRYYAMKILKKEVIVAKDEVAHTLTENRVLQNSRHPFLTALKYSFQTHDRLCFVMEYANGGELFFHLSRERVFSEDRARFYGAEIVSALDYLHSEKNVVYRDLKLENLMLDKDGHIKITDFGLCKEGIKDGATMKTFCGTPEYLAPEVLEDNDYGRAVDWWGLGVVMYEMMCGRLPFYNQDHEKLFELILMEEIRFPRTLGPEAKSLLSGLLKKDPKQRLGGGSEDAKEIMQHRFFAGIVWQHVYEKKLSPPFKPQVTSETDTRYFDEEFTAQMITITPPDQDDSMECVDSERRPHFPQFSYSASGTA

Compound | IC50 [1] [µM] | EC50 [2] [µM] | inhibition [3] [%] | inhibition [4] [%] | IC50 [5] [µM] | IC50 [6] [µM] | IC50 [7] [µM] | IC50 [8] [µM] | Activity [9] [%] | Activity [10] [%] | Activity [11] [%] | Activity [12] [%]
N#CCc1ccc(-n2cnc3cnc4ccc(C#Cc5cccnc5)cc4c32)cc1 | 0.034 | 0.416 | 24 | 0 | 0.064 | 0.432 | 0.098 | 0.067 |  |  |  | 
Cn1c(=O)n(-c2ccc(C(C)(C)C#N)cc2)c2c3cc(C#Cc4cccnc4)ccc3ncc21 | > 25 | 0.013 |  |  | 0.072 | 2.34 | 0.201 | 0.382 | 31 | 9 |  | 
CC(C)(C#N)c1ccc(-n2cnc3cnc4ccc(C#Cc5cccnc5)cc4c32)cc1 | 0.15 | 0.446 |  |  |  |  |  |  |  |  |  | 
Cc1nc2cnc3ccc(C#Cc4cccnc4)cc3c2n1-c1ccc(CC#N)cc1 | 0.11 | 0.275 |  |  |  |  |  |  |  |  |  | 
Cc1nc2cnc3ccc(C#Cc4cccnc4)cc3c2n1-c1ccc(C(C)C#N)cc1 (stereo not given) | 0.245 | 0.143 |  |  | 0.056 | 0.446 | 0.035 | 0.117 |  |  | 50 | 85
CCc1nc2cnc3ccc(C#Cc4cccnc4)cc3c2n1-c1ccc(CC#N)cc1 | 0.327 | 0.4 |  |  |  |  |  |  |  |  |  | 
